Test results: PMC8463927 (Journal of Advanced Research, 2021)
Each block holds one compound with its values, some of them ahead of it.

Tests used:
PDE4 = test: Enzymatic activity of cAMP-specific PDE4 in RAW264.7 cells; assay type: cell-based, murine; conditions: RAW264.7 and LPS-stimulated RAW264.7 cells
[1] = Arctigenin concentration in inflamed skin tissues; assay type: in vivo, mice; conditions: topical application
[2] = system: LPS-induced RAW264.7 cells; test: Inflammatory mediators in LPS-induced RAW264.7 cells; assay type: cell-based, murine
How it was run: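 RAW264.7 cells in DMEM with 10% FBS at 37 °C and 5% CO₂ were given test compound (100, 30, 10 μM) with LPS (1 μg/mL). Cells were lysed after 3 h for SYBR Green RT-PCR (ΔΔCt). Supernatants were kept for TNF-α and IL-6 ELISA and NO measurement.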

RAW264.7 cells [3] = test: Cytotoxicity on RAW264.7 cells; assay type: cell-based, murine; conditions: 24 h, CCK8
[4] = cited from earlier work
[5] = system: LPS-stimulated human PBMCs; test: LPS-induced TNF-α production in human PBMCs; assay type: cell-based; conditions: PBMC, read-out: IC50 on LPS-induced production of TNF-α
How it was run: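 Purchased human PBMCs (1 × 10⁶/well) in RPMI-1640 with 10% FBS and 2 mM L-glutamine were stimulated with LPS in the presence of test compound. TNF-α production was measured.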

PDE4D catalytic domain = PDE4D catalytic domain (Homo sapiens, UniProt Q08499); test: PDEs enzyme assay; assay type: biochemical
PDE4D catalytic domain, sequence (Q08499 386-715 limits assumed): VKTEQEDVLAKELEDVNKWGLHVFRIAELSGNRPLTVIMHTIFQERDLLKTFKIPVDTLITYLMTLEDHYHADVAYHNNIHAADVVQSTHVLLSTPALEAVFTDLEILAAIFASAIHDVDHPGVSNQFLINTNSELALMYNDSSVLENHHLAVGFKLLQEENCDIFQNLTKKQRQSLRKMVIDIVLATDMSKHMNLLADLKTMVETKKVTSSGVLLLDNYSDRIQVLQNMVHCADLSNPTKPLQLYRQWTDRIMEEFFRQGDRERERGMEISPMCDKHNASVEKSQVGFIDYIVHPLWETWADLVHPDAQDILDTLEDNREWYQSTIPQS
How it was run: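 Purified PDE4D catalytic domain. Activity was read as hydrolysis of [³H]-cAMP to [³H]-AMP by scintillation proximity assay.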

PDK1 = molecular target: T1, PDK1 (Homo sapiens, UniProt O15530); test: PDK1 kinase assay; assay type: biochemical; conditions: compared with GSK2334470
T1 sequence (O15530 1-556): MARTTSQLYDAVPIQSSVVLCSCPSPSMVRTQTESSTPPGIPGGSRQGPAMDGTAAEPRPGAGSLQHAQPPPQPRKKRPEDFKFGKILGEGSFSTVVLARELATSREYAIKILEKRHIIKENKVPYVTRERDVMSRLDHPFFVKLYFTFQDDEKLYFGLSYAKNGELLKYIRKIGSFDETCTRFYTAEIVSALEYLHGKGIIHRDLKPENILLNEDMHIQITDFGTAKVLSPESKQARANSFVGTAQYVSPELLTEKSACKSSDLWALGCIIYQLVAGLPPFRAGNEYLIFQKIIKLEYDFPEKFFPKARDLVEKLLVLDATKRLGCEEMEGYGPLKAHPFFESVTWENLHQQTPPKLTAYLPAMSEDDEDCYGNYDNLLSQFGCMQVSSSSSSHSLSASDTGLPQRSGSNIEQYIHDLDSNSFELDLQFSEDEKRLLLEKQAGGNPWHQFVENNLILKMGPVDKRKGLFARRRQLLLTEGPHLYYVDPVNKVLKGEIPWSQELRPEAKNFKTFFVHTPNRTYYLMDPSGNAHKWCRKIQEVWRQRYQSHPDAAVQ

RAW264.7 cells [6] = test: cAMP and CREB phosphorylation in RAW264.7 cells; assay type: cell-based, murine; conditions: for effect on arctigenin-induced phosphorylation of CREB: 10 μM with arctigenin 100 μM
How it was run: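 RAW264.7 cells were exposed to test compound for 15 min under LPS (1 μg/mL) induction, or at 100 μM alongside H89 (10 μM) and/or forskolin (10 μM). Lysates were BCA-normalised and run on 10% SDS-PAGE and nitrocellulose, probed overnight at 4 °C, and detected by chemiluminescence. Intracellular cAMP was measured in 0.1 M HCl lysates by direct ELISA. Mean ± SEM, n = 3.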

[7] = system: IMQ-induced murine psoriasis; test: IMQ-induced murine psoriatic skin lesions; assay type: in vivo, BALB/c mice
How it was run: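 Female BALB/c mice (6–8 weeks, 20–22 g), dorsal skin shaved, got 62.5 mg daily of […] IMQ cream topically for 7 days; groups (n = 7) were normal, IMQ only, and IMQ plus 5% test compound cream. PASI scored blind by 3 investigators. Read-outs: skin cAMP-specific PDE activity normalised to total protein, Ki-67 immunohistochemistry, serum Luminex 17-plex, skin RT-PCR (ΔΔCt), and skin-cell flow cytometry after collagenase IV digestion. Mean ± SEM.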

concentration in the inflamed skin tissues [1]: 29.67 ± 15.42 μg/g skin samples
IC50 (PDE4D catalytic domain): 3.76 ± 0.28 µM
inhibition on PDK1 (PDK1): negligible
SMILES: COc1cc(C[C@H]2C(=O)OC[C@@H]2Cc2ccc(OC)c(OC)c2)ccc1O [Arctigenin]
enzymatic activity of PDE4 in cells (PDE4): inhibit the enzymatic activity of PDE4 in the concentration-dependent manner
production of TNF-α and IL-6 ([2]; 100, 30, and 10 μM, LPS 24 h, ELISA, dose-dependent): reduce the production of TNF-α and IL-6
mRNA expression level of TNF-α and IL-6 ([2]; LPS 3 h, RT-PCR): decreased the mRNA expression level
iNOS and COX-2 mRNA ([2]; concentration-dependent): downregulated
cytotoxicity (RAW264.7 cells [3]): not associated with the cytotoxicity
plasma concentration ([4]; oral administration, several animal species, ref [4], [35]): undetectable
tissue accumulation in brain ([4]; ref [34]): lower than that in intestine, liver, kidney, lung, and heart
IC50 [5]: 35.2 ± 6.01 µM
phosphorylation of CREB (RAW264.7 cells [6]; 15 min, western blot): led to the phosphorylation of CREB
intracellular cAMP (RAW264.7 cells [6]; 30 min, concentration-dependent): significant elevation of intracellular cAMP
serum IL-10 ([7]; Luminex assay): promote the secretion of IL-10
serum inflammatory cytokines ([7]; Luminex assay): reduce the production of inflammatory cytokines
CCR6 and CXCR3 on CD45+ leukocytes ([7]; flow cytometry): suppressed the protein expression of CCR6 and CXCR3
skin myeloid cells, macrophages, neutrophils, DCs ([7]; flow cytometry): decreased when treated with arctigenin
skin-infiltrated leukocytes, APCs, T cells, γδT cells ([7]; flow cytometry): reduced upon arctigenin treatment
expression of chemokines in inflamed skins ([7]; gene expression): suppress the expression of chemokines
expression of inflammatory cytokines in inflamed tissues ([7]; mRNA level): extensively attenuated
Ki-67 positive staining in the epidermis ([7]; topical 5% arctigenin cream): reduced
activity of cAMP-specific PDEs in skins ([7]; topical 5% arctigenin cream): obviously reversed
cumulative PASI scores ([7]; topical 5% arctigenin cream): decreased the cumulative PASI scores
skin level of cAMP ([7]; topical 5% arctigenin cream): upregulate the skin level of cAMP
splenomegaly (spleen index) ([7]; topical 5% arctigenin cream): ameliorate the concomitant splenomegaly
epidermal thickening ([7]; topical 5% arctigenin cream, H&E): dramatically improved the epidermal thickening
body weight loss ([7]; topical 5% arctigenin cream, daily): significantly reversed the body weight loss
therapeutic effect, topical vs oral ([7]; topical 5% cream vs oral 100 mg/kg): better therapeutic effect
phosphorylation of CREB in skins ([7]; western blot): promote the phosphorylation of CREB

SMILES: O=S(=O)(NCCNC/C=C/c1ccc(Br)cc1)c1cccc2cnccc12 [H89, reference compound]
effect on arctigenin-induced phosphorylation of CREB (RAW264.7 cells [6]; 15 min): obviously blocked the effects of arctigenin on phosphorylation of CREB

SMILES: C=C[C@@]1(C)CC(=O)[C@]2(O)[C@@]3(C)[C@@H](O)CCC(C)(C)[C@@H]3[C@H](O)[C@H](OC(C)=O)[C@@]2(C)O1 [forskolin, reference compound]
effect on arctigenin-induced phosphorylation of CREB (RAW264.7 cells [6]; 15 min): further enhance the effects of arctigenin on promoting the phosphorylation of CREB
